For data set [1], the system named is Mus musculus. Kind of data set: Protection against cerulein-induced acute pancreatitis in C57BL/6J mouse assessed as reduction in IL-1beta mRNA level at 30 mg/kg administered 24 hrs post-cerulein addition and measured after 24 hrs by Trisure-reagent based RT-PCR analysis. The class given is functional, organism-based. In a few lines:
(§1)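 Post-induction (treatment) protocol in C57BL/6J mice. Acute pancreatitis is induced by several cerulein administrations, followed by ip sEH inhibitor at 3 or 30 mg/kg. Pancreatic mRNA of TNF-α, IL-1β, MCP-1 and ATF3 is quantified against control and cerulein-only groups. Mean ± SEM, n = 5 per group.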

Data set [2] can be described thus: Tmax in CD-1 mouse at 1 mg/kg, ip measured up to 24 hrs by LC-MS analysis. The conditions noted are these: in vivo. The class given is ADME, organism-based. In a few lines:
(§2)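 Single dose, 1 mg/kg, given to mice intravenously or intraperitoneally. Parameters are taken from the plasma concentration–time profile: T1/2, Tmax, Cmax, C0 (iv only), AUClast, AUCINF_obs, Vz and Cl. Bioavailability is derived from ip versus iv exposure.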

Data set [3] concerns Mus musculus. Nature of the data set: Protection against cerulein-induced acute pancreatitis in C57BL/6J mouse assessed as reduction in MCP1 mRNA level at 30 mg/kg administered twice per day for 5 days followed by cerulein addition and measured 24 hrs post-last dose by Trisure-reagent based RT-PCR analysis. The conditions noted are these: time 6.0 day. The class given is functional, organism-based. In a few lines: (§3)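 Pre-induction (prevention) protocol in C57BL/6J mice. Inhibitor is given ip at 30 mg/kg before cerulein induction of acute pancreatitis. Pancreatic mRNA of TNF-α, IL-1β, MCP-1 and ATF3 is compared with control and cerulein-only mice. Mean ± SEM, n = 5 per group.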

Data set [4] can be described thus: Acute toxicity in CD-1 mouse assessed as effect on behavior at 5 to 80 mg/kg, ip administered daily for 5 days. Format: organism-based. The conditions noted are these: in vivo, 120 h, dose 5-80 mg/kg, time 5 day. In a few lines: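 Mice received the compound intraperitoneally once a day for five consecutive days at 5, 10, 20 and 80 mg/kg. Acute toxicity was judged from body weight during treatment, apparent behaviour problems and the presence of petechiae.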

Data set [5] has as its system Mus musculus. Kind of data set: Protection against cerulein-induced acute pancreatitis in C57BL/6J mouse assessed as reduction in ATF3 mRNA level at 30 mg/kg administered twice per day for 5 days followed by cerulein addition and measured 24 hrs post-last dose by Trisure-reagent based RT-PCR analysis. The class given is functional, organism-based. The conditions noted are these: time 6.0 day. In a few lines: as §3

Data set [6] in a line: Tmax in CD-1 mouse at 1 mg/kg, iv measured up to 24 hrs by LC-MS analysis. Format: ADME, organism-based. The following applies: in vivo. In a few lines:
as §2

Data set [7] can be described thus: Half life in CD-1 mouse at 1 mg/kg, iv measured up to 24 hrs by LC-MS analysis. Format: ADME, organism-based. The following applies: in vivo. In a few lines: as §2
Data set [8] in a line: Cmax in CD-1 mouse at 1 mg/kg, ip measured up to 24 hrs by LC-MS analysis. Format: ADME, organism-based. On the set-up: route intraperitoneal, dose 1 mg/kg, time <=24. The following applies: in vivo. In a few lines: as §2
Data set [9] in a line: AUC (infinity) in CD-1 mouse at 1 mg/kg, iv measured up to 24 hrs by LC-MS analysis. Format: ADME, organism-based. More on the design: route intravenous, dose 1 mg/kg, time <=24. The conditions noted are these: in vivo. In a few lines: as §2
The test system of data set [10] is Mus musculus. Nature of the data set: Protection against cerulein-induced acute pancreatitis in C57BL/6J mouse assessed as reduction in TNF-alpha mRNA level at 3 mg/kg administered 24 hrs post-cerulein addition and measured after 24 hrs by Trisure-reagent based RT-PCR analysis. The class given is functional, organism-based. In a few lines: as §1
In data set [11] the test system is Mus musculus. Kind of data set: Protection against cerulein-induced acute pancreatitis in C57BL/6J mouse assessed as reduction in inflammation at 30 mg/kg administered 24 hrs post-cerulein addition and measured after 24 hrs by H and E staining based histological analysis. The class given is functional, organism-based. In a few lines:
(§4)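 H&E-stained pancreas sections are scored for edema and inflammation. Groups are control, cerulein and cerulein plus inhibitor, in both the pre-induction and post-induction cerulein acute pancreatitis models in mice.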

For data set [12], the system named is Mus musculus. Nature of the data set: Protection against cerulein-induced acute pancreatitis in C57BL/6J mouse assessed as reduction in inflammation at 30 mg/kg administered twice per day for 5 days followed by cerulein addition and measured 24 hrs post-last dose by H and E staining based histological analysis. The conditions noted are these: time 6.0 day. Format: functional, organism-based. In a few lines: as §4

Data set [13] in a line: AUC (infinity) in CD-1 mouse at 1 mg/kg, ip measured up to 24 hrs by LC-MS analysis. Format: ADME, organism-based. More on the design: route intraperitoneal, dose 1 mg/kg, time <=24. The following applies: in vivo. In a few lines:
as §2

The test system of data set [14] is Mus musculus. Nature of the data set: Protection against cerulein-induced acute pancreatitis in C57BL/6J mouse assessed as reduction in ATF3 mRNA level at 3 mg/kg administered 24 hrs post-cerulein addition and measured after 24 hrs by Trisure-reagent based RT-PCR analysis. The class given is functional, organism-based. In a few lines:
as §1

Data set [15] has as its system Mus musculus. Kind of data set: Protection against cerulein-induced acute pancreatitis in C57BL/6J mouse assessed as reduction in TNF-alpha mRNA level at 30 mg/kg administered twice per day for 5 days followed by cerulein addition and measured 24 hrs post-last dose by Trisure-reagent based RT-PCR analysis. The class given is functional, organism-based. The conditions noted are these: time 6.0 day. In a few lines:
as §3

The target of data set [16] is T1, Bifunctional epoxide hydrolase 2 (Homo sapiens, UniProt P34913).
T1 sequence (P34913 whole entry): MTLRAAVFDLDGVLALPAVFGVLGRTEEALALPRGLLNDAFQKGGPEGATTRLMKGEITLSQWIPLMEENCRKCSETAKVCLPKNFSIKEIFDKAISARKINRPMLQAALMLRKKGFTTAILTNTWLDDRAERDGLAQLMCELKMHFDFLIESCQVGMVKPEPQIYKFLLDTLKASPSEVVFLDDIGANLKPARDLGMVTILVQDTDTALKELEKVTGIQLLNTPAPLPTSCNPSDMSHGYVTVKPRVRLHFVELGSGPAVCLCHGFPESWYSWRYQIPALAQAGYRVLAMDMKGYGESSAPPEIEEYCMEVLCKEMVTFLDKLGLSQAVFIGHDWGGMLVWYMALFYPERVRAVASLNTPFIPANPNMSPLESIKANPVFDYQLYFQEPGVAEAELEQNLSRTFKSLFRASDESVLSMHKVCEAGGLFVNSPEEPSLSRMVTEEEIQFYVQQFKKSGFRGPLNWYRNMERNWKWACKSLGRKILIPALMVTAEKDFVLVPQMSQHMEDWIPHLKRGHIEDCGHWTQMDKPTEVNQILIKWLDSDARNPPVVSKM
Nature of the data set: Inhibition of recombinant human soluble epoxide hydrolase using CMNPC as substrate preincubated for 5 mins followed by substrate addition and measured at 30 secs interval for 10 mins by fluorescence assay.

Data set [17] is described as follows: Selectivity ratio of inhibition of recombinant human CYP1A2 to IC50 for inhibition of recombinant mouse soluble epoxide hydrolase.
Data set [18] is described as follows: Apparent permeability across apical to basolateral side in human Caco-2 cells at 10 uM measured after 2 hrs by LC-MS/MS analysis. The following applies: caco-2, 2 h.
Data set [19] is described as follows: Selectivity ratio of inhibition of recombinant human CYP2C19 to IC50 for inhibition of recombinant mouse soluble epoxide hydrolase.
The species entered for data set [20] is Homo sapiens. Kind of data set: Selectivity ratio of inhibition of recombinant human CYP2C19 to IC50 for inhibition of recombinant human soluble epoxide hydrolase.
Data set [21] can be described thus: Selectivity ratio of inhibition of recombinant human CYP3A4 to IC50 for inhibition of recombinant mouse soluble epoxide hydrolase using DBF as substrate.
The nature of data set [22]: Efflux ratio of apparent permeability across basolateral to apical side over apical to basolateral side in human Caco-2 cells at 10 uM measured after 2 hrs by LC-MS/MS analysis.
Data set [23] can be described thus: Selectivity ratio of inhibition of recombinant human CYP2D6 to IC50 for inhibition of recombinant mouse soluble epoxide hydrolase.
For data set [24], the species on record is Homo sapiens. Nature of the data set: Selectivity ratio of inhibition of recombinant human CYP2D6 to IC50 for inhibition of recombinant human soluble epoxide hydrolase.

Active and inactive are the calls of the source. The rule behind the calls is not given here.

With `CC(C)S(=O)(=O)N1CCC(NC(=O)NC23CC4CC(CC(C4)O2)C3)CC1`, the outcome with Mus musculus [1], with Mus musculus [3], with Mus musculus [5], in the data set with Mus musculus [11], in the data set with Mus musculus [12] and in the data set on Mus musculus [15] was Active. Besides, the Tmax in data set [2] and in data set [6] was 9.6 min throughout. Moreover, in data set [4], the Activity entry is “Non-Toxic”. Also, the t1/2 in [7] turned out to be 168 min. Also, in [8], the Cmax (as a rule, the highest concentration seen after dosing) is 117.33 ng/mL. The AUC – broadly, the area under the concentration-time curve, a measure of exposure – came to 59.63 ng·h/mL in [9] and 35.2 ng·h/mL in data set [13]. Further, the outcome with Mus musculus [10] and in the data set on Mus musculus [14] was inactive.
For the compound `CC(=O)N1CCC(NC(=O)NC23CC4CC(CC(C4)O2)C3)CC1`, the IC50 (usually the concentration needed to halve the response being measured) in [16] came to 29.9 nM. Moreover, the Selectivity ratio (in [17]; in data set [19]; in the data set listed under Homo sapiens [20]; in [21]; in data set [23]; in the data set filed under Homo sapiens [24]) was more than 100 throughout. Besides, in data set [18], the Papp (commonly a coefficient for how fast a substance crosses the barrier) was 2.24 ×10⁻⁶ cm/s. Moreover, the efflux ratio (usually the permeability from basolateral to apical divided by that in the opposite direction, in the common usage) at 2 h, 10 µM in [22] worked out at 4.3.
